Laboratory results: ChEMBL document CHEMBL2034933, “New quinazolinone-pyrimidine hybrids: synthesis, anti-inflammatory, and ulcerogenicity studies” (Eur J Med Chem, 2012)

Experiments:
Rattus norvegicus [1] = experiment: Antiinflammatory activity in albino rat assessed as inhibition of carrageenan-induced paw edema at 100 mg/kg, po administered 1 hr prior to carrageenan-challenge measured after 3 hrs; format: functional
How it was run: (§1)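 Adult albino rats of both sexes (120–150 g), pre-hydrated with 3 ml water by gavage, five per group. Test agents suspended in distilled water with a few drops of Tween 80, given orally 1 h before sub-plantar injection of 50 µl 1% carrageenan into the right hind paw. Dial-gauge paw thickness taken at 0.5, 1, 2 and 3 h, with the left paw as reference. % inhibition = (Wc−Wt)/Wc × 100 against saline/Tween 80 controls.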

Rattus norvegicus [2] = experiment: Antiinflammatory activity in albino rat assessed as inhibition of carrageenan-induced paw edema at 100 mg/kg, po administered 1 hr prior to carrageenan-challenge measured after 2 hrs; format: functional; how it was run: as §1
Rattus norvegicus [3] = experiment: Antiinflammatory activity in albino rat assessed as inhibition of carrageenan-induced paw edema at 100 mg/kg, po administered 1 hr prior to carrageenan-challenge measured after 1 hr; format: functional; how it was run: as §1
Rattus norvegicus [4] = experiment: Antiinflammatory activity in albino rat assessed as inhibition of carrageenan-induced paw edema at 100 mg/kg, po administered 1 hr prior to carrageenan-challenge measured after 0.5 hrs; format: functional; how it was run: as §1
Rattus norvegicus [5] = experiment: Ulcerogenic activity in fasted albino rat assessed as ulcer index at 100 mg/kg po administered qd for 3 days measured on day 4; format: toxicity, organism-based; design: dose 100 mg/kg, route oral; conditions: in vivo, 72 h
How it was run: (§2)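 Albino rats of both sexes (120–150 g), five per group, fasted 20 h, then dosed orally in 1% Tween (test agents 100 mg/kg, celecoxib and diclofenac sodium 50 mg/kg). Feeding cycle: 2 h fast, 2 h feed, 20 h fast, repeated with doses on days 2 and 3. Ulcers scored 0–4. Ulcer index = %incidence/10 + mean ulcer number + mean severity.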

Ovis aries = organism: Ovis aries; experiment: Selectivity ratio of IC50 for ovine COX2 to ovine COX1
How it was run: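 Ovine COX-1 and COX-2 inhibition measured with a commercial COX inhibitor screening kit following the Gierse et al. method. Selectivity expressed as the ratio IC50(COX-2)/IC50(COX-1).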

Rattus norvegicus [6] = experiment: Antiinflammatory activity in po dosed albino rat assessed as inhibition of carrageenan-induced paw edema administered 1 hr prior to carrageenan-challenge measured after 3 hrs; format: functional, organism-based
How it was run: (§3)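 Carrageenan rat paw oedema (albino rats of both sexes, 120–150 g), oral dosing in Tween 80 suspension 1 h before 50 µl 1% carrageenan sub-plantar injection. Inhibition read at 3 h over a three-dose series (50, 100, 200 mg/kg for test agents; 20, 50, 100 mg/kg for diclofenac sodium). IC50 given in mg/kg and µmol/kg.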

Rattus norvegicus [7] = experiment: Antiinflammatory activity in po dosed albino rat assessed as inhibition of carrageenan-induced paw edema administered 1 hr prior to carrageenan-challenge relative to diclophenac; format: functional
Rattus norvegicus [8] = experiment: Antiinflammatory activity in albino rat assessed as inhibition of carrageenan-induced paw edema at 50 mg/kg, po administered 1 hr prior to carrageenan-challenge measured after 3 hrs; format: functional; how it was run: as §1
Rattus norvegicus [9] = experiment: Antiinflammatory activity in albino rat assessed as inhibition of carrageenan-induced paw edema at 200 mg/kg, po administered 1 hr prior to carrageenan-challenge measured after 3 hrs; format: functional; how it was run: as §3
Rattus norvegicus [10] = experiment: Antiinflammatory activity in albino rat assessed as inhibition of carrageenan-induced paw edema at 50 mg/kg, po administered 1 hr prior to carrageenan-challenge measured after 1 hr; format: functional; how it was run: as §1
Rattus norvegicus [11] = experiment: Ulcerogenic activity in fasted albino rat assessed as ulcer index at 50 mg/kg po administered qd for 3 days measured on day 4; format: toxicity, organism-based; design: dose 50 mg/kg, route oral; conditions: in vivo, 72 h; how it was run: as §2
Rattus norvegicus [12] = experiment: Antiinflammatory activity in albino rat assessed as inhibition of carrageenan-induced paw edema at 50 mg/kg, po administered 1 hr prior to carrageenan-challenge measured after 0.5 hrs; format: functional; how it was run: as §1
Rattus norvegicus [13] = experiment: Antiinflammatory activity in albino rat assessed as inhibition of carrageenan-induced paw edema at 20 mg/kg, po administered 1 hr prior to carrageenan-challenge measured after 3 hrs; format: functional; how it was run: as §3
Rattus norvegicus [14] = experiment: Antiinflammatory activity in albino rat assessed as inhibition of carrageenan-induced paw edema at 50 mg/kg, po administered 1 hr prior to carrageenan-challenge measured after 2 hrs; format: functional; how it was run: as §1

SMILES	inhibition in vivo at 100 mg/kg (Rattus norvegicus [1]) [%]	inhibition in vivo at 100 mg/kg (Rattus norvegicus [2]) [%]	inhibition in vivo at 100 mg/kg (Rattus norvegicus [3]) [%]	inhibition in vivo at 100 mg/kg (Rattus norvegicus [4]) [%]	UI (Rattus norvegicus [5])	Ratio IC50 (Ovis aries)	IC50 (Rattus norvegicus [6]) [mg/kg]	inhibition (INH) (Rattus norvegicus [7]) [%]	inhibition in vivo at 50 mg/kg (Rattus norvegicus [8]) [%]	inhibition in vivo at 200 mg/kg (Rattus norvegicus [9]) [%]	inhibition in vivo at 50 mg/kg (Rattus norvegicus [10]) [%]	UI (Rattus norvegicus [11])	inhibition in vivo at 50 mg/kg (Rattus norvegicus [12]) [%]	inhibition in vivo at 20 mg/kg (Rattus norvegicus [13]) [%]	inhibition in vivo at 50 mg/kg (Rattus norvegicus [14]) [%]
N#Cc1c(-c2ccc(Cl)cc2)nc(SCC(=O)Nn2c(COc3ccc(Cl)cc3Cl)nc3ccccc3c2=O)n(Cc2ccccc2)c1=O	77.2	77.2	72.7	61.5	11.3	–	–	–	–	–	–	–	–	–	–
N#Cc1c(Nc2ccc(Cl)cc2)nc(SCC(=O)Nn2c(COc3ccc(Cl)cc3Cl)nc3ccccc3c2=O)nc1-c1ccc(Cl)cc1	64.9	61.4	54.5	46.1	–	–	–	–	–	–	–	–	–	–	–
O=C(CSc1nc(-c2ccc(O)cc2)c(C(=O)O)c(=O)[nH]1)Nn1c(COc2ccc(Cl)cc2Cl)nc2ccccc2c1=O	38.6	38.6	36.4	32.7	–	–	–	–	–	–	–	–	–	–	–
N#Cc1c(-c2ccccc2)nc(SCC(=O)Nn2c(COc3ccc(Cl)cc3Cl)nc3ccccc3c2=O)n(Cc2ccccc2)c1=O	79	79	77.3	76	10.9	–	–	–	–	–	–	–	–	–	–
N#Cc1c(Nc2ccc(Cl)cc2)nc(SCC(=O)Nn2c(COc3ccc(Cl)cc3Cl)nc3ccccc3c2=O)nc1-c1ccccc1	59.6	57.9	54.5	51.9	–	–	–	–	–	–	–	–	–	–	–
Cn1c(SCC(=O)Nn2c(COc3ccc(Cl)cc3Cl)nc3ccccc3c2=O)nc(-c2ccccc2)c(C#N)c1=O	59.6	59.6	54.5	51.9	–	–	–	–	–	–	–	–	–	–	–
Cn1c(SCC(=O)Nn2c(COc3ccc(Cl)cc3Cl)nc3ccccc3c2=O)nc(-c2ccc(O)cc2)c(C#N)c1=O	86	86	80	76.9	11.22	0.62	82.89	>90	70.4	97.8	–	–	–	–	–
N#Cc1c(Nc2ccccc2)nc(SCC(=O)Nn2c(COc3ccc(Cl)cc3Cl)nc3ccccc3c2=O)nc1-c1ccc(Cl)cc1	56.1	50.9	43.6	36.5	–	–	–	–	–	–	–	–	–	–	–
Cn1c(SCC(=O)Nn2c(COc3ccc(Cl)cc3Cl)nc3ccccc3c2=O)nc(-c2ccc(Cl)cc2)c(C#N)c1=O	73.7	73.7	76.4	80.8	–	–	–	–	–	–	–	–	–	–	–
N#Cc1c(Nc2ccc(O)cc2)nc(SCC(=O)Nn2c(COc3ccc(Cl)cc3Cl)nc3ccccc3c2=O)nc1-c1ccc(O)cc1	86.8	86.8	86.4	80.8	14.22	7.3	88.27	>90	56.1	91.2	–	–	–	–	–
N#Cc1c(Cl)nc(SCC(=O)Nn2c(COc3ccc(Cl)cc3Cl)nc3ccccc3c2=O)nc1-c1ccc(O)cc1	73.7	73.7	72.7	67.3	–	–	–	–	–	–	–	–	–	–	–
N#Cc1c(-c2ccccc2)nc(SCC(=O)Nn2c(COc3ccc(Cl)cc3Cl)nc3ccccc3c2=O)[nH]c1=O	86	86	81.8	80.8	14.4	20.6	86.74	>90	68.4	91.2	–	–	–	–	–
N#Cc1c(-c2ccc(O)cc2)nc(SCC(=O)Nn2c(COc3ccc(Cl)cc3Cl)nc3ccccc3c2=O)n(Cc2ccccc2)c1=O	61.4	56.1	54.5	51.9	–	–	–	–	–	–	–	–	–	–	–
N#Cc1c(Nc2ccccc2)nc(SCC(=O)Nn2c(COc3ccc(Cl)cc3Cl)nc3ccccc3c2=O)nc1-c1ccccc1	78.1	78.1	77.3	71.2	13.26	–	–	–	–	–	–	–	–	–	–
N#Cc1c(Cl)nc(SCC(=O)Nn2c(COc3ccc(Cl)cc3Cl)nc3ccccc3c2=O)nc1-c1ccccc1	68.4	66.7	60	53.9	–	–	–	–	–	–	–	–	–	–	–
N#Cc1c(-c2ccc(Cl)cc2)nc(SCC(=O)Nn2c(COc3ccc(Cl)cc3Cl)nc3ccccc3c2=O)[nH]c1=O	64.9	64.9	63.6	61.5	–	–	–	–	–	–	–	–	–	–	–
N#Cc1c(Nc2ccc(Cl)cc2)nc(SCC(=O)Nn2c(COc3ccc(Cl)cc3Cl)nc3ccccc3c2=O)nc1-c1ccc(O)cc1	79	77.2	72.7	65.4	12.08	–	–	–	–	–	–	–	–	–	–
O=C([O-])Cc1ccccc1Nc1c(Cl)cccc1Cl.[Na+] [DICLOFENAC SODIUM]	91.2	–	–	–	–	–	45.01	–	87.3	–	83.6	17.02	76.9	42.2	87.7
O=C(CSc1nc(-c2ccccc2)c(C(=O)O)c(=O)[nH]1)Nn1c(COc2ccc(Cl)cc2Cl)nc2ccccc2c1=O	64.9	68.4	69.1	61.5	–	–	–	–	–	–	–	–	–	–	–
O=C(CSc1nc(-c2ccc(Cl)cc2)c(C(=O)O)c(=O)[nH]1)Nn1c(COc2ccc(Cl)cc2Cl)nc2ccccc2c1=O	61.4	61.4	58.2	51.9	–	–	–	–	–	–	–	–	–	–	–
Cc1ccc(-c2cc(C(F)(F)F)nn2-c2ccc(S(N)(=O)=O)cc2)cc1 [CELECOXIB]	–	–	–	–	–	0.02	–	–	–	–	–	12.51	–	–	–
N#Cc1c(Nc2ccc(O)cc2)nc(SCC(=O)Nn2c(COc3ccc(Cl)cc3Cl)nc3ccccc3c2=O)nc1-c1ccc(Cl)cc1	91.2	91.2	90.9	71.2	14.43	0.4	83.36	>90	61.4	96.5	–	–	–	–	–
N#Cc1c(Cl)nc(SCC(=O)Nn2c(COc3ccc(Cl)cc3Cl)nc3ccccc3c2=O)nc1-c1ccc(Cl)cc1	68.4	68.4	63.6	61.5	–	–	–	–	–	–	–	–	–	–	–
N#Cc1c(Nc2ccc(O)cc2)nc(SCC(=O)Nn2c(COc3ccc(Cl)cc3Cl)nc3ccccc3c2=O)nc1-c1ccccc1	59.6	59.6	72.7	61.5	–	–	–	–	–	–	–	–	–	–	–
N#Cc1c(-c2ccc(O)cc2)nc(SCC(=O)Nn2c(COc3ccc(Cl)cc3Cl)nc3ccccc3c2=O)[nH]c1=O	68.4	68.4	63.6	61.5	–	–	–	–	–	–	–	–	–	–	–
N#Cc1c(Nc2ccccc2)nc(SCC(=O)Nn2c(COc3ccc(Cl)cc3Cl)nc3ccccc3c2=O)nc1-c1ccc(O)cc1	91.2	91.2	90.9	90.4	11.38	0.44	81.31	>90	77.2	96.5	–	–	–	–	–
